Source: PubChem BioAssay (several laboratories)
PG9 Ab binder – small molecules binding HIV-1 gp120 antibody PG9; TR-FRET gp120-PG9 antibody binding; inhibition, % at 6.7 µM; hit rate 0.43% among 360,000; AID 624416; in the data active means inhibition above about 8.5%
NR1D1 modulator – modulates human Rev-erb alpha binding to DNA; P20393; hit rate 0.79% among 370,000; Rev-erbα–FITC-DNA binding, fluorescence polarization, 90 min; activity, % at 10 µM;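 active means activity above about 14%, limit read from the data; passing the limit was not always enough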;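 further: 0% = DMSO wells with 35 nM protein and 100% = DMSO wells with 750 nM protein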
Target sequence (P20393 whole entry, looked up): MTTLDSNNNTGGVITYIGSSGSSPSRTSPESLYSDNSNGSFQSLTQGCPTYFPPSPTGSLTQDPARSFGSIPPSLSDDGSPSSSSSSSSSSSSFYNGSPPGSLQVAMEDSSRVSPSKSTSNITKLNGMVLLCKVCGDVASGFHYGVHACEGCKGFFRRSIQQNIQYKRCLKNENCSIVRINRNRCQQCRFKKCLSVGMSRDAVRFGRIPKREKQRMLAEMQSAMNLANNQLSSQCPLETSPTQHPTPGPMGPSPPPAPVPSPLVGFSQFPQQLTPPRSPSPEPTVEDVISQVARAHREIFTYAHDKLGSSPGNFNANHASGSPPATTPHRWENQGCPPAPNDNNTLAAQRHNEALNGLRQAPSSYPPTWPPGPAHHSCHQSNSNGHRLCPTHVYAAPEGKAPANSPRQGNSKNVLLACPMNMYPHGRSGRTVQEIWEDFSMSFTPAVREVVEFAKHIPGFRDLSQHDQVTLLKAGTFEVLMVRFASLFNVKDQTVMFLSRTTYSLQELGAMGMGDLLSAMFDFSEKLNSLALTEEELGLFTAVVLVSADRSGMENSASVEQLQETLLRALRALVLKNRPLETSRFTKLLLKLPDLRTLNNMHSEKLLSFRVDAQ
iPSC survival up – hiPSC single-cell survival enhancement. ATPlite luminescence; 100% = ROCK inhibitor wells, 0% = DMSO. survival enhancement, % at 20 µM. hit rate 0.044% among 360,000. AID 602274; in the data active means survival enhancement above about 18%;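 further: cells exposed to compounds for 16 hours before the ATP read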
beta cell repl – induces beta-cell replication in MIN6 cells; hit rate 0.29% among 330,000; AID 2380; MIN6 cells proliferation, ATPlite luminescence, 48 h; cells starved in 0.2% serum; 100% = growth in 10% serum; proliferation, % at 10 µM;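 active means compounds whose signal lies at least 3.5 SD above the mean of all wells on their plate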;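 further: 0% = DMSO-treated cells in low-serum medium and 100% = 10% serum control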
T cruzi repl – blocks replication of Trypanosoma cruzi. T. cruzi beta-gal in NIH3T3, luminescence, 90 h. inhibition, % (test concentration not listed). hit rate 1.4% among 300,000;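 active means mean inhibition across valid replicates above about 55%, limit read from the data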;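 further: signal also drops with host cell toxicity which is not excluded here; 0% = plate median of DMSO wells and 100% = zero luminescence signal; higher percent means less beta-gal luminescence so fewer parasites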
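System: NIH/3T3 fibroblasts plus reporter T. cruzi. Medium: DMEM plus 2% FBS. Probe or stimulus: 5000 reporter trypomastigotes per well. Compound: single 50 nL compound addition per well in DMSO. Incubation: co-culture of at least 90 h after 3 h attachment. Detection: GalScreen β-gal luminescence, detergent lysis, 60 min. Evaluation: parasite load inhibition, %.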
TAG inh – triacylglycerol accumulation inhibition; H9c2 cells, Nile Red lipid (TAG) fluorescence; cells loaded with 200 µM oleic acid; inhibition, % at 12.5 µM; hit rate 0.66% among 230,000;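 active means pattern-corrected inhibition of lipid staining of at least 50% with the nuclear-stain viability signal not falling by more than 50%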;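 further: 0% = DMSO wells and 100% = triacsin C control wells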
* = called active by the depositor; · = no result shown. The list is not random: actives were taken first. Their share in the collection is about 2.9%.

SMILES	PG9 Ab binder	NR1D1 modulator	iPSC survival up	beta cell repl	T cruzi repl	TAG inh
O=C(NCc1ccccc1)c1nc[nH]c1C(=O)NCc1ccccc1	0.4	4.2	-1.5	0.4	-5.0	-5.6
CC1=CC(C)(C)N2C(=O)C3(NCCc4c3[nH]c3ccccc43)c3cc(C)cc1c32 (centres undefined)	-2.5	2.8	0.2	-4.6	0.9	67.5*
Cc1ccccc1N(C(=O)c1snc(C(N)=O)c1N)C(C(=O)NCC1CCCO1)c1ccc(N(C)C)cc1 (centres undefined)	0.0	10.3	0.4	0.3	-11.8	·
COC(=O)c1c(C)[nH]c(C(=O)/C=C/c2ccccc2)c1C	0.1	-3.0	-2.9	0.0	5.0	·
COC(=O)c1c(Cl)c2n3ccccc3c(C)c(-c3ccccc3)c-2c1C(=O)OC	6.3	3.0	1.6	3.1	5.7	·
C=CCc1cc(Cl)ccc1OCCNCCOC	-0.6	6.5	0.2	-0.2	10.5	·
COc1ccc(/C=N/Nc2cc(C)nc3ccccc23)cc1	-1.6	3.6	-0.9	-5.1	64.1*	·
CN(C)CCCN(C(=O)c1ccco1)c1nc(-c2ccc(Cl)cc2)cs1	-0.9	-0.1	-0.7	-5.0	56.5*	20.8
CC(OC(=O)c1nsc(Cl)c1Cl)C(=O)NCc1cccs1 (centres undefined)	-0.1	2.0	0.2	2.3	1.6	14.6
COc1ccc(C(=O)N(c2ccc(C)cc2)C2C=CS(=O)(=O)C2)cc1OC (centres undefined)	-0.4	0.7	0.0	4.0	-0.7	10.4
CCCCCCCCCCCCCCCC[N+](C)(C)CCl	-0.3	-1.1	-1.8	·	·	65.5*
O=C(Nc1ccncc1)c1c(F)c(F)c(F)c(F)c1F	-0.7	-1.4	44.4*	-3.9	8.9	-10.4
CN(C)CCNC(=O)c1cc2sc3ccccc3c2s1	1.4	8.4	-0.4	-3.4	59.4*	13.7
CCOP(=O)(OCC)c1nc(-c2cccc3ccccc23)oc1NCc1ccc(OC)cc1	-1.3	2.0	1.1	-5.8	57.4*	0.4
COc1cccc(OC)c1C(=O)OCC(=O)NCC(C)C	-2.4	2.1	0.0	-0.6	9.1	9.1
CC(OC(=O)c1ccc(S(=O)(=O)N2CCCCC2)cc1)C(=O)Nc1ccc(C(N)=O)cc1 (centres undefined)	1.3	-9.5	40.0*	-0.3	·	11.9
CCOC(=O)C1=C(Nc2ccccc2)CC(C)(O)C(C(=O)OCC)C1c1ccccc1 (centres undefined)	-1.9	-5.6	0.2	-1.5	75.8*	·
CC1=NN(c2ccccc2)C(=O)/C1=C/C=C/c1ccc(N(C)C)cc1	-4.0	-14.5	-0.7	·	5.9	66.5*
Cc1cc(C)cc(NC(=O)NCC(O)COc2ccc([N+](=O)[O-])cc2)c1 (centres undefined)	-1.5	11.6	0.1	-1.6	12.1	-1.1
CCCCn1c(-c2ccccc2C)nc2cc3[nH]c(=O)c(C(C)C)nc3cc21	-0.3	7.0	1.1	-7.0	30.2	4.4
Cc1ccc(-n2c(SCC(=O)c3ccc4c(c3)OCO4)nc3ccccc3c2=O)cc1	·	-3.0	·	·	·	·
COc1ccc(-c2csc(N(CCCN(C)C)C(=O)c3cccs3)n2)cc1	-0.3	-5.5	-0.4	-5.2	65.7*	21.9
COc1ccc(-c2cc3c(=O)n(CC(=O)NCCCN4CCC(N5CCCCC5)CC4)nc(C)n3n2)cc1	-1.0	1.8	-0.5	-7.9	55.8*	·
CC(=O)Nc1ccc(NC(=O)CSc2ccc(-c3ccc4c(c3)OCO4)nn2)cc1	-2.7	5.5	-1.1	-0.5	-3.5	·
O=C1C=C(N(CCO)Cc2ccccc2)c2ccccc2C1=O	·	·	-0.7	·	77.7*	-0.4
CCOC(=O)Cn1nc(C)c2ccccc2c1=O	0.4	4.6	8.1	-1.5	-7.2	-14.8
S=c1nc2c(n[nH]1)c1ccccc1n2CCc1ccccc1	0.5	2.2	-0.2	-3.4	66.2*	·
CCOc1ccc(CN2CCC(C(=O)N3CCN(c4ccccc4F)CC3)CC2)cc1OC	-2.4	-8.9	1.8	-3.4	69.2*	12.1
